From PubChem
Most compounds without a hit are left out; they make up all but 1.8% or so of the library.
mABHD4 FP = ABHD4 inhibitors, primary screen, biochemical, fluorescence polarization, mouse. inhibition, % at 8.92 µM. purified mABHD4, FP-Rh probe fluorescence polarization. (Lyso)-N-acylphosphatidylethanolamine lipase (Mus musculus), Q8VD66. hit rate 0.54% among 370,000;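 active = inhibition exceeding the mean over every tested compound plus 3 SD, cut at about 30% in these data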;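 note: 0% = plate median of compound wells and 100% = S159A mutant with DMSO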
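Doses – 8.92 µM, single dose · Material – wild-type mouse ABHD4 protein · Replication – single well per compound (singlicate) · Measure – percent inhibition of probe binding, normalized to plate controls · Schedule – 45 min compound pre-incubation plus 60 min probe step, 25 °C · Detection – fluorescence polarization with parallel and perpendicular emission, 525/598 nm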
HTRA1 inh = HTRA1 serine protease inhibitors, primary screen, biochemical, fluorescence polarization, HTS. Q92743. recombinant HTRA1, FP-rhodamine activity-based probe. inhibition, % at 5.96 µM. hit rate 0.5% among 340,000. AID 504803, 2011; in the data active = inhibition above about 36%;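 note: 0% = enzyme with DMSO and 100% = wells lacking enzyme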
Target sequence (Q92743 whole entry, looked up): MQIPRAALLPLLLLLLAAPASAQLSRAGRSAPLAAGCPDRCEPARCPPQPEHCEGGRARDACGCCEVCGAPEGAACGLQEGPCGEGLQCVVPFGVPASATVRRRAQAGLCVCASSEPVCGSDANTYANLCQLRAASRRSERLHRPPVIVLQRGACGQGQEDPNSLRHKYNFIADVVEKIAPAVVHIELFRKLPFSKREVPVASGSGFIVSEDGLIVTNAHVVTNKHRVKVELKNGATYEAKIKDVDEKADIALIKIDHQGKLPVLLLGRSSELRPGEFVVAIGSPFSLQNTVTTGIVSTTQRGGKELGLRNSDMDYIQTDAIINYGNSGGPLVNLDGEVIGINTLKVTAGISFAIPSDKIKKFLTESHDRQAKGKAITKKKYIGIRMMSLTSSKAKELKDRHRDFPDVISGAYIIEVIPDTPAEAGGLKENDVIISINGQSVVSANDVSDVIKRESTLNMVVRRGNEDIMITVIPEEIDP
Tn7 DDE FP = inhibitors of Tn7 peptide binding to fibrin DD(E), primary screen, biochemical, fluorescence polarization, human fibrin, Tn7 probe | AID 720508, 2013 | hit rate 0.13% among 370,000 | inhibition, % at 8.3 µM | FP displacement of FITC-Tn7 peptide from fibrin DD(E); 0% = median of compound wells per plate;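 active = inhibition above the mean of compounds falling within the control limits plus 3 SD of them, cut at about 14% in these data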;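 note: 0% = plate median of compound wells and 100% = 10 µM Aha-Tn7 peptide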
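assay system = human clot-derived fibrin DD(E) complex | quantity = Fibrin-DD(E) at 2 µM final | timing = 10 min preincubation, 3 h with tracer, room temperature | signal = fluorescence polarization | measure = percent inhibition | benchmarks = high control wells with 10 µM unlabelled Aha-Tn7 peptide (full inhibition) | replicates = singlicate testing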
SIAE inh = human SIAE inhibitors, primary screen, biochemical, fluorescence polarization, FP-Rh probe, 1536-well HTS | SIAE FP-Rh probe binding | inhibition, % at 9.66 µM | hit rate 0.69% among 370,000 | AID 1053197, 2014;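 active = inhibition above a cutoff: mean of compounds within the control limits plus 3 SD of those, cut at about 17% in these data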;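 note: 0% = plate median of compound wells and 100% = probe without SIAE protein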
TCR-CD3 inh = inhibitors of human TCR-CD3 interaction, primary screen, biochemical, fluorescence, TAMRA-labeled TCR probe | T-cell receptor (TCR) | AID 651800, 2012 | inhibition, % at 9.4 µM | hit rate 0.37% among 360,000;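 note: recombinant mutant TCR 2C K166C tagged with TAMRA read by polarization; 0% = receptor in buffer alone and 100% = receptor with positive control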
Tn6 DDE FP = inhibitors of Tn6 peptide binding to fibrin DD(E), primary screen, biochemical, fluorescence polarization, human fibrin, Tn6 probe; Fibrinogen beta chain (Homo sapiens), P02675; Fibrin DD(E) TRITC-Tn6 fluorescence polarization displacement; inhibition, % at 8.3 µM; hit rate 0.21% among 370,000; AID 720509, 2013;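 active = inhibition above a per-campaign cutoff: mean of compounds within control limits plus 3 SD, cut at about 15% in these data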;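 note: 0% = median of all compound wells on the plate and 100% = blocking peptide control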
BSA probe FL = compounds interfering with TAMRA-BSA probe, counter-screen for TCR-CD3 interaction inhibitor project, biochemical, fluorescence, TAMRA-labeled BSA; inhibition, % at 9.4 µM; hit rate 10% among 1,200; AID 652035, 2013; shares compounds with TCR-CD3 inh; TAMRA-labeled BSA probe fluorescence counterscreen; in the data active = inhibition above about 23%;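 note: 0% = buffer low control and 100% = reference high control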
TCR-CD3 inh conf = TCR-CD3 interaction inhibitors, retest, confirmation, biochemical, fluorescence, TAMRA-labeled TCR probe; TAMRA-labeled TCR probe fluorescence binding assay; shares compounds with TCR-CD3 inh; hit rate 48% among 1,200; inhibition, % at 9.4 µM; AID 652036, 2013
Tn7 DDE conf = inhibitors of Tn7 peptide binding to fibrin DD(E), confirmation, biochemical, fluorescence polarization, human fibrin, Tn7 probe; inhibition, % at 8.3 µM; FP displacement of TRITC-Tn7 peptide from DD(E); 0% set at plate's compound-well median; shares compounds with Tn7 DDE FP; hit rate 5% among 460;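 active = inhibition above the campaign cutoff, the mean of compounds within control limits plus 3 SD, cut at about 14% in these data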;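 note: 100% = median FP of high control wells holding Aha-Tn7 inhibitor peptide; displacers lower polarization since freed probe rises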
DDE Tn7 FP ctr = counter-screen hit for Tn7 peptide-fibrin DD(E) binding disruption. shares compounds with Tn7 DDE FP. inhibition, % at 8.3 µM. TRITC-Tn7 probe displacement, fluorescence polarization. hit rate 3% among 460;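 active = inhibition above the cutoff, the mean of compounds lying between the control bounds plus 3 SD of those compounds, cut at about 17% in these data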;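 note: 0% = median of compound sample wells and 100% = excess unlabeled Aha-Tn7 peptide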
DDE Tn6 FP ctr = DD(E)-Tn6 binding inhibition, counter-screen; shares compounds with Tn6 DDE FP; hit rate 2% among 680; inhibition, % at 8.3 µM; Fibrin DD(E), TRITC-Tn6 fluorescence polarization displacement; 0% = median of compound wells, not DMSO;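 active = inhibition above the mean of test compounds lying between the control limits plus 3 SD of those, cut at about 14% in these data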;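 note: 0% = median of compound wells and 100% = wells with Aha-Tn7 blocking peptide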
Tn6 DDE conf = inhibitors of Tn6 peptide binding to fibrin DD(E), confirmation, biochemical, fluorescence polarization, human fibrin, Tn6 probe; shares compounds with Tn6 DDE FP; FP displacement of TRITC-Tn6 peptide from DD(E); 0% = per-plate median of test wells; inhibition, % at 8.3 µM; hit rate 10% among 680;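 active = inhibition above the mean of compounds lying within the control limits plus 3 SD, cut at about 16% in these data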;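 note: 100% = high control wells holding a competing inhibitor peptide at 10 µM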
* hit, by the source's call. Cut-off read from the data, not from the text of the source, unless noted: active = inhibition above about 19%; inactive = the rest.

How did CC(C)c1ccc(N2C(=O)/C(=C/N(C)C)SC2=S)cc1 do in these assays?
mABHD4 FP: -134; HTRA1 inh: 6; Tn7 DDE FP: 5; SIAE inh: -88; TCR-CD3 inh: 67*; Tn6 DDE FP: 43*; BSA probe FL: 150*; TCR-CD3 inh conf: 132*; DDE Tn6 FP ctr: -7; Tn6 DDE conf: 4

How did CSc1ccc(C(c2c(C)[nH][nH]c2=O)c2c(C)[nH][nH]c2=O)cc1 do in these assays?
mABHD4 FP: -9; HTRA1 inh: 3; Tn7 DDE FP: -6; SIAE inh: 9; TCR-CD3 inh: -10; Tn6 DDE FP: -4

Results for COc1ccc(S(=O)(=O)N(C)C[C@H]2Oc3ccc(NC(=O)Nc4ccc(C(F)(F)F)cc4)cc3C(=O)N([C@H](C)CO)C[C@@H]2C)cc1 ?
mABHD4 FP: -109; HTRA1 inh: -113; Tn7 DDE FP: 4; SIAE inh: -201; TCR-CD3 inh: 34*; Tn6 DDE FP: 81*; BSA probe FL: 24*; TCR-CD3 inh conf: 47*; DDE Tn6 FP ctr: 9; Tn6 DDE conf: 34*

Results for Cc1cc(NS(=O)(=O)c2ccc(NC(=O)CSc3nnc(-c4ccccn4)n3Cc3ccco3)cc2)nc(C)n1 ?
mABHD4 FP: 1; Tn7 DDE FP: -4; SIAE inh: 1; Tn6 DDE FP: -10

What do the screens show for `COC(=O)CC1(C(=O)OC)Nc2cc(Cl)c(Cl)cc2S(=O)(=O)N1O` (stereo not drawn)?
mABHD4 FP: -2; HTRA1 inh: 0; Tn7 DDE FP: 88*; SIAE inh: -16; TCR-CD3 inh: 38*; Tn6 DDE FP: 124*; BSA probe FL: 0; TCR-CD3 inh conf: 29*; Tn7 DDE conf: 60*; DDE Tn7 FP ctr: 58*; DDE Tn6 FP ctr: 60*; Tn6 DDE conf: 58*

How did O=C(COC(=O)CCCCCN=C1NS(=O)(=O)c2ccccc21)Nc1ccc(Cl)c(Cl)c1 do in these assays?
mABHD4 FP: 1; HTRA1 inh: -76; Tn7 DDE FP: 1; SIAE inh: -119; TCR-CD3 inh: 19*; Tn6 DDE FP: 29*; BSA probe FL: 7; TCR-CD3 inh conf: 10; DDE Tn6 FP ctr: 7; Tn6 DDE conf: 5

What do the screens show for `Cc1ccc(NS(=O)(=O)c2ccc(Cl)c(C(=O)Nc3ccccc3-c3nc4ccccc4[nH]3)c2)cc1C`?
mABHD4 FP: -199; HTRA1 inh: -137; Tn7 DDE FP: -5; SIAE inh: -219; TCR-CD3 inh: 78*; Tn6 DDE FP: 16*; BSA probe FL: 18; TCR-CD3 inh conf: 37*; DDE Tn6 FP ctr: 8; Tn6 DDE conf: 3

What do the screens show for `COc1cccc(OC)c1C(=O)NC(=S)Nc1cc(-c2nc3ccccc3[nH]2)ccc1Cl`?
mABHD4 FP: -107; HTRA1 inh: -98; Tn7 DDE FP: 3; SIAE inh: -155; TCR-CD3 inh: 60*; Tn6 DDE FP: 55*; BSA probe FL: 19; TCR-CD3 inh conf: 18; DDE Tn6 FP ctr: 1; Tn6 DDE conf: 13

What do the screens show for `CC(=O)N1CCCN(C(=O)CN2C(=O)CC(C)(C)S(=O)(=O)c3ccccc32)CC1`?
mABHD4 FP: 0; Tn7 DDE FP: -11; SIAE inh: -4; Tn6 DDE FP: 4

What do the screens show for `Cc1nc2ccccc2cc1C(=O)N(C)Cc1ccccc1`?
mABHD4 FP: -2; HTRA1 inh: 1; Tn7 DDE FP: 4; SIAE inh: 0; TCR-CD3 inh: -2; Tn6 DDE FP: 0

What do the screens show for `O=C(NC(=S)NNC(=O)c1ccccc1F)c1cccnc1`?
mABHD4 FP: 10; Tn7 DDE FP: -3; SIAE inh: -1; TCR-CD3 inh: 18; Tn6 DDE FP: -5

How did C[C@@H]1CN([C@H](C)CO)C(=O)c2cc(NC(=O)Nc3ccc(C(F)(F)F)cc3)ccc2O[C@H]1CN(C)S(=O)(=O)c1ccccc1 do in these assays?
mABHD4 FP: -132; HTRA1 inh: -113; Tn7 DDE FP: -4; SIAE inh: -174; TCR-CD3 inh: 30*; Tn6 DDE FP: 48*; BSA probe FL: -2; TCR-CD3 inh conf: 15; DDE Tn6 FP ctr: 14*; Tn6 DDE conf: 3

What do the screens show for `Cc1ccc(S(=O)(=O)CCSc2cccc(C(=O)Nc3ccccc3C(=O)O)c2)cc1`?
mABHD4 FP: -56; HTRA1 inh: -9; Tn7 DDE FP: -8; SIAE inh: -32; TCR-CD3 inh: 5; Tn6 DDE FP: 7

What do the screens show for `CCN(CC)c1ccc(C(=O)c2ccccc2C(=O)O)c(O)c1`?
mABHD4 FP: 28; HTRA1 inh: 15; Tn7 DDE FP: -2; SIAE inh: 11; TCR-CD3 inh: 40*; Tn6 DDE FP: 15*; BSA probe FL: 56*; TCR-CD3 inh conf: 36*; DDE Tn6 FP ctr: 2; Tn6 DDE conf: 15

What do the screens show for `CCC(=O)NCCn1c(C)cc2ccccc21`?
HTRA1 inh: 8
